Assay results as given in ChEMBL document CHEMBL1122278, “Gastric antisecretory 9H-xanthen-9-amines” (1983).

Legend:
Canis familiaris [1] = assay: Effect on pentagastrin-induced acid secretion in gastric fistula dogs, at 1 mg/kg, iv for 1 h; type: functional, Canis lupus familiaris, Stomach
Outline: (§1)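 Four chronic gastric fistula dogs (11.2–16.2 kg), fasted 24 h, saline infused via saphenous vein, then pentagastrin 8 (μg/kg)/h for maximal stimulation. After 1 h acid plateau, compound given 1 mg/kg iv in PEG 200. Juice collected at 15-min intervals and centrifuged; titratable acid output from volume × titre, as mean ± SE, equivalents per hour.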

Canis familiaris [2] = assay: Effect on pentagastrin-induced acid secretion in gastric fistula dogs, at 1 mg/kg, iv for 3 h; type: functional, Canis lupus familiaris, Stomach; outline: as §1
Rattus norvegicus [3] = assay: Effect of peroral administration of compound on acid secretion inhibition in the PLR; NS means no significant dose response.; type: functional, organism-based
Outline: (§2)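 Rats (male Carworth Farms, 270–360 g) fasted 18 h; compound in PEG 200 by gavage 1 h before pylorus ligation under ether, six per group. Gastric contents collected 2 h post-ligation; pH, volume, titre (NaOH to pH 7.4) measured, output = volume × titre.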

Rattus norvegicus [4] = assay: Antisecretory activity in PLR after pre-incubation in gastric juice at pH 1.0 for 2 min at 15 mg/kg dose, measured as acid output; type: functional
Outline: (§3)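 Male Carworth Farms rats (270–360 g), fasted 18 h with water, pylorus ligated under ether. Compound in PEG 200 (80 mg/mL) added to gastric juice from separate 4-h ligated rats (stored frozen) at 7.5 mg/mL, juice neutralized with 1.0 N NaOH before or after addition, or left untreated (pH 1.0). Given intraduodenally right after ligation. Juice collected 2 h later; volume, titre (NaOH to pH 7.4), output = volume × titre.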

Rattus norvegicus [5] = assay: Antisecretory activity in PLR after pre-incubation in gastric juice at pH 1.0 for 30 min at 15 mg/kg dose, measured as acid output; type: functional; outline: as §3
Rattus norvegicus [6] = assay: Antisecretory activity in PLR after pre-incubation in gastric juice at pH 1.0 for 60 min at 15 mg/kg dose, measured as acid output; type: functional; outline: as §3
Rattus norvegicus [7] = assay: Antisecretory activity in PLR after pre-incubation in neutralized juice for 60 min at 15 mg/kg dose, measured as acid output; type: functional; outline: as §3
Rattus norvegicus [8] = assay: Effect of intraduodenal administration of compound on acid secretion inhibition in the PLR; Value ranges from 0.8-4.8; type: functional
Rattus norvegicus [9] = assay: Effect of intravenous administration of compound on acid secretion inhibition in the PLR; Value ranges from 0.3-2.7; type: functional
Outline: (§4)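 Male Carworth Farms rats (270–360 g), fasted 18 h, pylorus ligated under ether; compound in PEG 200 given intravenously at ligation, six rats per group. Gastric contents taken 2 h after ligation, centrifuged, titrated with NaOH to pH 7.4; output = volume × titre.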

Rattus norvegicus [10] = assay: Effect of peroral administration of compound on acid secretion inhibition in the PLR; Value ranges from 4.7-14.9; type: functional; outline: as §2
Rattus norvegicus [11] = assay: Antisecretory activity in PLR after preincubation in gastric juice at pH 1.0 for 2 min at 15 mg/kg dose, measured as acid titreated; type: functional; outline: as §3
Rattus norvegicus [12] = assay: Antisecretory activity in PLR after pre-incubation in gastric juice at pH 1.0 for 30 min at 15 mg/kg dose, measured as acid titreated; type: functional; outline: as §3
Rattus norvegicus [13] = assay: Antisecretory activity in PLR after pre-incubation in gastric juice at pH 1.0 for 60 min at 15 mg/kg dose, measured as acid titreated; type: functional; outline: as §3
Rattus norvegicus [14] = assay: Antisecretory activity in PLR after pre-incubation in neutralized juice for 60 min at 15 mg/kg dose, measured as acid titreated; type: functional; outline: as §3
Rattus norvegicus [15] = assay: Gastric antisecretory activity in pylorus-ligated rat at a concentration of 50 mg/kg perorally, expressed as increase in mean pH.; type: functional; settings: route oral
Outline: (§5)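 Male Carworth Farms rats (270–360 g), fasted 18 h with water; compound in PEG 200 by gavage 1 h before pylorus ligation under ether. Killed 2 h after ligation; juice centrifuged, volume and pH measured, supernatant titrated with NaOH to pH 7.4, output = volume × titre. Mean of six to seven animals against controls.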

Rattus norvegicus [16] = assay: Gastric antisecretory activity in pylorus ligated rat at a concentration of 50 mg/kg perorally, expressed as % decrease in mean titratable acid output of gastric juice in treated vs. control groups.; type: functional; settings: route oral; outline: as §5
Rattus norvegicus [17] = assay: Antisecretory activity in PLR after pre-incubation in gastric juice at pH 1.0 for 2 min at 15 mg/kg dose, measured as volume; type: functional; outline: as §3
Rattus norvegicus [18] = assay: Antisecretory activity in PLR after preincubation in gastric juice at pH 1.0 for 60 min at 15 mg/kg dose, measured as volume; type: functional; outline: as §3
Rattus norvegicus [19] = assay: Antisecretory activity in PLR after pre-incubation in neutralized juice for 60 min at 15 mg/kg dose, measured as volume; type: functional; outline: as §3
Rattus norvegicus [20] = assay: Effect of intraduodenal administration of compound on acid secretion inhibition in the PLR; Value ranges from 1.4-7.8; type: functional
Rattus norvegicus [21] = assay: Effect of intravenous administration of compound on acid secretion inhibition in the PLR; Value ranges from 0.9-5.3; type: functional; outline: as §4
Canis familiaris [22] = assay: Effect on pentagastrin-induced acid secretion in gastric fistula dogs, at 1 mg/kg, iv for 2 h; type: functional, Canis lupus familiaris, Stomach; outline: as §1
Rattus norvegicus [23] = assay: Antisecretory activity in PLR after pre-incubation in gastric juice at pH 1.0 for 30 min at 15 mg/kg dose, measured as volume

Structure (SMILES): CCN1CCCC(NC2c3ccccc3Oc3ccccc32)C1 (stereo unspecified)
- Acid output (Canis familiaris [1]): 3.37 u equiv hr-1
- Change (Canis familiaris [1]): -72%
- Acid output (Canis familiaris [2]): 4.6 u equiv hr-1
- Change (Canis familiaris [2]): -62%
- ED50 (Rattus norvegicus [3]): Not significant
- Acid output (Rattus norvegicus [4]): 191 u equiv 2hr-1
- Acid output (Rattus norvegicus [5]): 367 u equiv 2hr-1
- Acid output (Rattus norvegicus [6]): 324 u equiv 2hr-1
- Acid output (Rattus norvegicus [7]): 70 u equiv 2hr-1
- ED50 (Rattus norvegicus [8]): 2.3 mg/kg
- ED50 (Rattus norvegicus [9]): 1.2 mg/kg
- ED50 (Rattus norvegicus [10]): 8.9 mg/kg
- Acid titer (Rattus norvegicus [11]): 43 m equiv l-1
- Acid titer (Rattus norvegicus [12]): 62 m equiv l-1
- Acid titer (Rattus norvegicus [13]): 59 m equiv l-1
- Acid titer (Rattus norvegicus [14]): 26 m equiv l-1
- Delta pH (Rattus norvegicus [15]): 5.6
- Delta TAO (Rattus norvegicus [16]): 98
- Volume (Rattus norvegicus [17]): 4.6 mL
- Volume (Rattus norvegicus [18]): 5.6 mL
- Volume (Rattus norvegicus [19]): 2.5 mL
- ED50 (Rattus norvegicus [20]): 3.8 mg/kg
- ED50 (Rattus norvegicus [21]): 2.3 mg/kg
- Acid output (Canis familiaris [22]): 2.46 u equiv hr-1
- Change (Canis familiaris [22]): -80%
- Volume (Rattus norvegicus [23]): 6 mL
